CR mimetic SO: reduction of superoxide in aged yeast, primary screen, HTS; S. cerevisiae aged cells, superoxide DHE fluorescence; hits give low values; 0.18% of 330,000 active; superoxide response (% of plate mean), % at 10 µM; AID 2690, 2010;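 active means superoxide response under a set limit, about three screen SD below normal, cut at about 65% in these data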;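 further: yeast aged for seven days with compound at 30 °C before DHE staining; 100% = average MFI of all compound-treated wells on the plate with controls excluded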
T cruzi inh: inhibitors of intracellular T. cruzi growth, primary screen, luminescence, NIH3T3 host cells; AID 1885, 2009; T. cruzi beta-gal in NIH3T3, 90 h; inhibition, % (concentration not given with the values); 1.4% of 300,000 active;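 active means mean inhibition across valid replicates above about 55%, limit read from the data; inconclusive means mean below that limit but half or more replicates reach it; inactive means mean below it, under half of replicates reach it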;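 further: signal also drops with host cell toxicity which is not excluded here; 0% = plate median of DMSO wells and 100% = zero luminescence signal; higher percent means less beta-gal luminescence so fewer parasites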
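System: mouse NIH/3T3 fibroblasts infected with β-gal-expressing T. cruzi Tulahuen C4 / Input: NIH/3T3 cells, 5,000 per well / Buffer or medium: Low-serum DMEM with 2% FBS / Probe or stimulus: 5000 reporter trypomastigotes per well / Schedule: ≥90 h infection period, 3 h prior cell attachment / Measured by: GalScreen luminescence, 60 min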
AI-2 QS modul: Vibrio harveyi AI-2 quorum sensing modulators, primary screen, JMH597 strain, luminescence/OD600 ratio. Vibrio harveyi JMH597 AI-2 luminescence/OD600 ratio, 9 h; hits give low values; strain lacks LuxN and CqsS sensors; 0 = neutral-control median. activity change, % at 7.5 µM. 0.4% of 300,000 active. AID 2094, 2009; in the data active means activity change below about -75%, passing the limit was not always enough; inconclusive means no clear call, values can overlap the other calls;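 further: luminescence divided by OD600 gain over 9 h not by final OD600 alone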
CendR NRP1 mod: modulators of CendR peptide binding to NRP-1, primary screen, biochemical, fluorescence polarization, uHTS; FAM-RPARPAR peptide binding to NRP-1; Neuropilin-1 (Homo sapiens), O14786; 0.85% of 360,000 active; inhibition, % at 25 µM;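 active means inhibition or corrected inhibition above about 18%, plus a signal ratio from 0.5 to 1.5, limit read from the data, passing the limit was not always enough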
Target sequence (O14786 whole entry, looked up): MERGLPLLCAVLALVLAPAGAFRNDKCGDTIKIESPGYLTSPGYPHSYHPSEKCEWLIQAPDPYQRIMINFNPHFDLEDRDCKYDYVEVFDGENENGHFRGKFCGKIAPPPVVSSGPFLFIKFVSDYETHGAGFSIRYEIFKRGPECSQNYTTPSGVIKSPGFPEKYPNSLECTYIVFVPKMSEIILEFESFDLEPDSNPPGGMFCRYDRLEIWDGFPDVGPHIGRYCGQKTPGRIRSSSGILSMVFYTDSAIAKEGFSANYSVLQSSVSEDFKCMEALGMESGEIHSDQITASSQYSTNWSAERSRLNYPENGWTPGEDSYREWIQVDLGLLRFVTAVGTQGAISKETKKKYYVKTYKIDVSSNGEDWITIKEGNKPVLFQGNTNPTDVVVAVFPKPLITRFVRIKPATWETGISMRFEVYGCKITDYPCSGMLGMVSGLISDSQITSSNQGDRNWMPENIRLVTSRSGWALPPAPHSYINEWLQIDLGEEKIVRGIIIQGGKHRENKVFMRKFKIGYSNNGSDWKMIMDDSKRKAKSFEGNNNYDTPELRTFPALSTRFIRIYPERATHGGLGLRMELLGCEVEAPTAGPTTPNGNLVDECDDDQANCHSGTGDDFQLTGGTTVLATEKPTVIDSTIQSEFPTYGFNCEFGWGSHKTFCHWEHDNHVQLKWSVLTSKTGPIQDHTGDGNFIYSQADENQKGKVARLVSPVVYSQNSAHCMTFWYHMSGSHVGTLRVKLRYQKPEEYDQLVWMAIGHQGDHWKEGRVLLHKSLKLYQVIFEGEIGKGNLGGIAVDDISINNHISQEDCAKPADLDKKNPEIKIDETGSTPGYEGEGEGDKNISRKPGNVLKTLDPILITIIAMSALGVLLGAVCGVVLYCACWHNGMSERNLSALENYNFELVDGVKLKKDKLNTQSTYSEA
HIF act: HIF pathway transcriptional activators, primary screen, cell-based, U2OS HRE-luciferase, luminescence; AID 1910, 2009; U2OS HRE-luciferase reporter; normalized: DMSO 0%, desferrioxamine 100%; 0.32% of 300,000 active; activation, % at 7.5 µM (by protocol);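 active means mean activation of at least 10% of the iron chelator positive control signal, with at least half of replicates also reaching 10%; inconclusive means mean and replicate majority disagree about reaching 10%; inactive means mean and most replicates under 10%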
V-ATPase pH: regulators of yeast V-ATPase proton pumping, primary screen, pHLuorin cytosolic pH fluorescence. 0.37% of 350,000 active. response, % at 10 µM. S. cerevisiae; in the data active means response mostly above about 7.3%, no sharp cut-off; inactive means mostly below about 5.4%; further: actives read high
VATPase regulator: yeast V-ATPase proton pumping modulators, confirmation, S. cerevisiae, pH-sensitive GFP, second cherry-pick; S. cerevisiae pHLuorin cytosolic pH, V-ATPase proton transport; response, % at 10 µM; 2% of 980 active; shares compounds with V-ATPase pH; in the data active means response above about 24%;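 further: plate controls were vehicle wells for no effect and positive control wells for full effect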
The depositor's hits bear a star; ? = inconclusive; . = no result given. Sampled rows, rich in hits. Any-hit rate of the full collection: about 3%.

SMILES | CR mimetic SO | T cruzi inh | AI-2 QS modul | CendR NRP1 mod | HIF act | V-ATPase pH | VATPase regulator
CCn1c(SCC(=O)NCC(=O)Nc2ccc(F)cc2)nnc1-c1cccs1 | 104.3 | -11.8 | 28.7 | -1.3 | 0.0 | 8.6* | -5.6
Cc1ccc(/C=N/NC(=O)c2nnn(-c3nonc3N)c2CSc2ccccc2)cc1 | 80.9 | -7.1 | -3.8 | -4.5 | -0.3 | -0.9 | .
CCNC(=O)C1CC(=O)N(CC)C(=Nc2cc(Cl)c(O)c(Cl)c2)S1 (centres undefined) | 106.9 | -5.5 | 27.6 | -6.3 | -0.1 | 1.6 | .
CCn1cc([N+](=O)[O-])c(C(=O)N2N=C(c3ccc4ccccc4c3)CC2c2ccccc2O)n1 (centres undefined) | 102.0 | 41.0 | 20.3 | -7.6 | 0.8 | 2.9 | .
O=C(CCCN1C(=O)/C(=C/c2ccccc2Cl)SC1=S)NNC(=O)c1ccccc1Cl | 98.0 | -26.4 | 10.1 | -1.0 | -5.1 | 10.4* | 4.2
CCOC(=O)CNC(=O)CSc1nnc(Cn2c(=O)sc3ccccc32)n1-c1ccccc1C | 117.3 | . | . | -9.3 | . | -3.2 | .
Cc1cnnc2c1-c1no[n+]([O-])c1CC2 | 115.0 | -2.9 | 24.3 | -4.5 | 0.0 | 14.0* | 0.2
COc1ccc(CCNc2nc(-c3ccco3)cc(C(F)(F)F)n2)cc1OC | 105.8 | 8.8 | 25.7 | -0.1 | -0.4 | 11.1* | 1.5
COC(=O)c1cc(S(=O)(=O)Nc2cccc(C)c2C)cn1C | 96.1 | -6.1 | 9.5 | -0.7 | 0.2 | 11.4* | 5.7
O=C(CCCC(=O)N1CCCC1)N1CCCC1 | 87.4 | -22.3 | 16.1 | 1.5 | 1.4 | 4.6 | .
O=C(CCC1CCN(C(=O)CC2=CCCCC2)CC1)NCc1ccc(F)cc1 | . | . | . | -5.1 | . | 7.1* | 1.0
CN(C)C(=O)CN1CCN(c2nc3nonc3nc2N2CCCCC2)CC1 | 92.0 | 2.6 | 36.4 | -3.9 | -0.3 | 12.7* | 1.6
CCCCCCC1CC(CSC(=N)N)OC1=O (centres undefined) | 110.1 | -10.1 | 7.1 | -9.9 | 0.4 | 4.2 | .
O=C(O)CNC(=O)C(c1ccccc1)c1ccccc1 | 103.6 | -3.7 | 11.1 | -0.7 | -0.4 | 11.4* | -0.4
CC(=O)NC(CC(=O)OCC(=O)c1c(N)n(C)c(=O)n(C)c1=O)c1ccccc1 (centres undefined) | 104.4 | 2.5 | 26.9 | 18.7 | -0.2 | 11.4* | -1.0
CC(C)C[C@@H](CNCC(=O)[C@H](Cc1ccccc1)NC(=O)c1[nH]cnc1C(=O)N[C@@H](C)CN)NC(=O)c1nc[nH]c1C(=O)N[C@@H](CC(=O)O)C(=O)O | . | . | . | 14.8 | . | 0.2 | .
O=S(=O)(c1ccccc1)N1CCN(C(=S)NCc2ccccc2)CC1 | 112.8 | -2.3 | -5.1 | 13.3 | -0.8 | -6.9 | .
NC(=S)Nc1cc2ccccc2c2ccccc12 | 100.9 | -18.8 | -44.4 | 2.7 | -0.2 | 4.7 | .
Cc1scc(C(=O)Nn2cnnc2)c1-c1ccccc1 | 89.2 | 0.2 | -6.2 | 3.6 | -0.2 | -3.8 | .
COc1cccc(CN2CCN(Cc3cc4ccccc4[nH]3)CC2CCO)c1 (centres undefined) | 94.3 | 43.9 | 4.8 | -6.2 | -0.5 | 3.1 | .
OCCCn1c(-c2ccccc2)csc1=Nc1ccccc1 | 89.2 | -7.3 | 5.5 | -3.8 | 1.3 | 8.0* | 1.9
O=C(NC1CCCCC1)Sc1ccc(Cl)cc1 | 90.8 | ? | 25.6 | -2.9 | -4.3 | 8.0* | 8.0
COc1ccc(-c2cn(-c3ccc(OC)cc3)c3[n+]2-c2ccccc2CC3)cc1 | 103.8 | 37.5 | 19.4 | -12.8 | 0.3 | 1.1 | .
COc1cccc(NC(=O)CN(C)S(=O)(=O)c2ccc3c(c2)NC(=O)CS3)c1 | 93.3 | -2.5 | 23.5 | 4.2 | -0.2 | 11.7 | 3.5
Cc1ccccc1OCCC(=O)Nc1cc(S(=O)(=O)N2CCCCC2)ccc1N1CCN(C)CC1 | . | . | . | 4.9 | . | -0.9 | .
SMILES | CR mimetic SO | T cruzi inh | AI-2 QS modul | CendR NRP1 mod | HIF act | V-ATPase pH | VATPase regulator
Cc1ccc2nc(-c3cccc(Br)c3)cc(C(=O)NC3=NCCS3)c2c1 | 108.3 | 6.2 | 12.4 | 4.2 | 1.5 | -2.7 | .
C=CCc1cccc(CNc2ccc(S(=O)(=O)Nc3nccnc3OC)cc2)c1O | 98.4 | -10.4 | 14.2 | 5.2 | -0.3 | -2.2 | .
Cc1ccc(Nc2nnc(C)c3ccccc23)c(C)c1 | 93.6 | 31.3 | 5.0 | 10.4 | 0.0 | 12.4* | 9.1
Cc1nn(Cc2c(F)c(F)c(F)c(F)c2F)c(C)c1NC(=O)c1ccc(COc2ccccc2Cl)cc1 | . | 27.9 | 36.4 | -2.0 | -0.3 | 16.2* | -0.2
CCc1ccc2[nH]c(=O)c(CN(CCN(C)C)C(=O)Nc3ccccc3OC)cc2c1 | 96.9 | 21.1 | 16.4 | 7.7 | -0.3 | -0.9 | .
O=C(Nc1ccccc1N1CCOCC1)c1ccc([N+](=O)[O-])o1 | 114.3 | 34.1 | 12.6 | -3.6 | -1.0 | 25.2* | 90.5*
COc1cc(-c2nc(-c3cccc(C)c3)no2)cc(OC)c1OC | 90.1 | 6.6 | 12.3 | -4.3 | 1.2 | 8.1* | 0.0
CCCC[C@@H]1C[C@H]1[C@@H](NC(=O)c1ccco1)c1ccccc1C(F)(F)F | . | -4.8 | 0.0 | . | -0.2 | . | .
CSCCC(NC(=O)c1ccccc1)C(=O)N1CCN(C(=O)c2ccccc2)CC1 (centres undefined) | 96.9 | . | . | 2.0 | . | 3.1 | .
CCN(CC)CCN(C(=O)c1ccc(C(=O)c2ccccc2)cc1)c1nc2ccc(OC)cc2s1 | 93.6 | 24.4 | 1.7 | -3.9 | 0.0 | 0.5 | .
Cc1ccc(CNc2ccc(CNc3ncn[nH]3)cc2)cc1 | 103.5 | -1.5 | -63.4 | -1.3 | 0.6 | 2.6 | .
COc1ccc(C(=O)Nc2cc(Cl)ccc2C(=O)O)cc1 | 119.2 | -18.5 | 46.1 | -11.1 | 0.0 | 1.6 | .
COc1ccc(C(=O)c2sc(Nc3ccc(NC(C)=O)cc3)nc2C)cc1 | 103.0 | 6.3 | 16.3 | -3.3 | -1.2 | -1.3 | .
CC(C)C(=O)Nc1nnc(-c2ccccc2)o1 | 110.3 | -5.7 | -0.2 | 12.7 | 0.4 | -0.7 | .
CN(C)c1ccc(NC(=O)c2cn(-c3ccccc3)nc2-c2cccs2)cc1 | 93.7 | 13.7 | 26.6 | -1.5 | 1.4 | -3.4 | .
COC(C[C@H](O)C[C@@H](O)[C@H](C)OCc1ccccc1)OC | . | -22.5 | -3.0 | 6.0 | 0.3 | 0.1 | .
Cc1cc(=O)cc(C)n1-c1ccc(Cl)cc1 | 94.5 | -20.3 | 28.3 | -7.3 | 0.0 | 2.2 | 3.1
Nc1ccccc1NC1=CC(=O)CC(c2ccco2)C1 (centres undefined) | 96.7 | 1.9 | 22.3 | 3.3 | 0.7 | 10.7* | 0.9
CC(C)c1ccc(C(=O)OCC(=O)Nc2cccc(S(=O)(=O)NC3=NCCC3)c2)cc1 | . | . | . | -5.1 | . | 7.2* | 1.4
